The values that follow come from ChEMBL document CHEMBL5126600, “Discovery of the First-in-Class G9a/GLP Covalent Inhibitors” (J Med Chem, 2022).

In test [1] the target is T1, Histone-lysine N-methyltransferase EHMT2 (Homo sapiens) (UniProt Q96KQ7).
T1 sequence (whole entry): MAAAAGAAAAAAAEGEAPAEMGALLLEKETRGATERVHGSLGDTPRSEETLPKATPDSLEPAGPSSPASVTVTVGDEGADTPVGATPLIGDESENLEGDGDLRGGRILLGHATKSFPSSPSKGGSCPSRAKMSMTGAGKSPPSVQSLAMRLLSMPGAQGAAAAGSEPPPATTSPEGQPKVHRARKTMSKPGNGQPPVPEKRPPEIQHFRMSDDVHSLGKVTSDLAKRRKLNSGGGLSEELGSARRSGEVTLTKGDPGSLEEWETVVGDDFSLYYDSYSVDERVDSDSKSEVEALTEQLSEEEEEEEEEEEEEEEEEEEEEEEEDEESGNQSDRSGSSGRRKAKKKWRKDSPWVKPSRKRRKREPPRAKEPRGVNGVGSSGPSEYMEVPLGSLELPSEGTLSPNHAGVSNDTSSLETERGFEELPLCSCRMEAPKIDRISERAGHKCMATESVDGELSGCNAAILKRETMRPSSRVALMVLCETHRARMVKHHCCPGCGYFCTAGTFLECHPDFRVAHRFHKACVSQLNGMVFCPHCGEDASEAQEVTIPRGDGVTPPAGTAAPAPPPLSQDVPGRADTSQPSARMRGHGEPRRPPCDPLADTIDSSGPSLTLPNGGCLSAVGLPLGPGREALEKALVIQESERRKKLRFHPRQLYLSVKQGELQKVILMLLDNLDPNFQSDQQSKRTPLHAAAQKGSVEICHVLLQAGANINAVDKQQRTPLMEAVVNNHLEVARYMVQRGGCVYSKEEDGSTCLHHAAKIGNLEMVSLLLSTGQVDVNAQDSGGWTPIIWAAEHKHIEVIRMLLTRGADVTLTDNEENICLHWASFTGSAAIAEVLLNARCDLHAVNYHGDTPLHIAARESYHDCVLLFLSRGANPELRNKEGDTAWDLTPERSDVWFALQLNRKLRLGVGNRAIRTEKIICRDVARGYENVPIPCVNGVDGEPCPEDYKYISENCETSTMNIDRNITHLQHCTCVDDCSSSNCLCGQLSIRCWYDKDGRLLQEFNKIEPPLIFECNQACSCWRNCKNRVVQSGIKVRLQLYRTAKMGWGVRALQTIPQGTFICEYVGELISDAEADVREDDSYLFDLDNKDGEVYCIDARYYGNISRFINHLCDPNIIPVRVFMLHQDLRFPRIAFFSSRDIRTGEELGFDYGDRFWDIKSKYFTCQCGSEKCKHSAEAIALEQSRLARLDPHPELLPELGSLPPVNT
Put plainly: Inhibition of human G9a (913 to 1193 residues) assessed as covalent modification by measuring G9a adduct formation at 50 uM incubated for 1 hr by mass spectrometry relative to control. The method in brief:
(§1)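 Purified G9a or GLP catalytic domain (5 μM) in 50 mM Tris-HCl pH 7.5, 150 mM NaCl incubated with 50 μM compound or DMSO at room temperature (1 h, or 30 and 60 min in time course); intact mass by ESI LC/MS-TOF; adduct % = adduct/(protein + adduct) × 100.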

The target of test [2] is T2, Histone-lysine N-methyltransferase EHMT2 (Homo sapiens, UniProt Q96KQ7).
T2 sequence (Q96KQ7 whole entry): T1 sequence (whole entry)
The experiment in a line: Inhibition of human G9a (913 to 1193 residues) using H3 peptide as substrate measured upto 45 mins in presence of SAM cofactor.

Test [3] deals with T2, Histone-lysine N-methyltransferase EHMT2. Put plainly: Binding affinity to human G9a (913 to 1193 residues) assessed as dissociation constant by isothermal titration calorimetry method. The method in brief:
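Initial 0.4 μL injection, then 13 injections of 500 μM compound from the syringe, stirred at 750 rpm. Experiment time about 50 min. Data fitted to a single binding site model. Mean ± SD of two independent measurements.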
(In ITC the heat of successive injections is recorded.)

Test [4] addresses Histone-lysine N-methyltransferase EZH1 (Homo sapiens) (UniProt Q92800). The experiment in a line: Inhibition of N-terminal His-tagged full-length recombinant human EZH1 ( 2 to 747 residues) expressed in baculovirus expression system at 1 uM using 3H-SAM as a substrate relative to control. The essentials: (§2)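 Contracted 3H-SAM methyl-transfer scintillation proximity assay against a panel of methyltransferases; compound tested at 1 μM in duplicate; inhibition expressed as percent of control enzyme activity.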

Test [5] concerns the target Histone-lysine N-methyltransferase EZH2 (Homo sapiens) (UniProt Q15910). Put plainly: Inhibition of N-terminal His-tagged EZH2 (2 to 746 residues) (unknown origin) expressed in baculovirus expression system at 1 uM using 3H-SAM as a substrate relative to control. The essentials: as §2
The target in test [6] is Protein arginine N-methyltransferase 3 (Homo sapiens) (UniProt O60678). The experiment in a line: Inhibition of N-terminal His-tagged PRMT3 (2 to 531 residues)(unknown origin) expressed in Escherichia coli at 1 uM using 3H-SAM as a substrate relative to control. The method in brief: as §2
Protein arginine N-methyltransferase 3 (Homo sapiens), sequence (O60678 2-531 limits assumed): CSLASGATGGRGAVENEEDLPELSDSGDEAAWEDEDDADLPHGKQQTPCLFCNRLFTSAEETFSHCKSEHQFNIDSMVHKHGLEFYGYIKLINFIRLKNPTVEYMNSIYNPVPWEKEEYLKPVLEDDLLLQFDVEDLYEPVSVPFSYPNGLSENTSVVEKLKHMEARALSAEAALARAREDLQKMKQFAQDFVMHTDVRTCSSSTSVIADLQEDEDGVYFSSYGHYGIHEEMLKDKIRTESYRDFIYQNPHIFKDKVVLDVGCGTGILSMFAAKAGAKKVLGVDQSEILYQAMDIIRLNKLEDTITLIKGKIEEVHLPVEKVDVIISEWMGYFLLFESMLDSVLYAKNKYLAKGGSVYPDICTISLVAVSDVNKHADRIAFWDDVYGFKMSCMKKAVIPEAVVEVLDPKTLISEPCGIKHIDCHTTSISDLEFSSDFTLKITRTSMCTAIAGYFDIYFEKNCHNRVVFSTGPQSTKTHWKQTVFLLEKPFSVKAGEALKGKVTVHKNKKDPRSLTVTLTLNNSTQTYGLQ
The target in test [7] is Histone-lysine N-methyltransferase SETD1B (Homo sapiens) (UniProt Q9UPS6). Put plainly: Inhibition of N-terminal GST-tagged SET1B (1629 to 1923 residues) (unknown origin) expressed in Escherichia coli at 1 uM using 3H-SAM as a substrate relative to control. The essentials:
as §2

The target in test [8] is N-lysine methyltransferase KMT5A (Homo sapiens) (UniProt Q9NQR1). Put plainly: Inhibition of SETD8 (unknown origin) at 1 uM using 3H-SAM as a substrate relative to control. The essentials: as §2
N-lysine methyltransferase KMT5A (Homo sapiens), sequence (Q9NQR1 whole entry, the tested form may be a part): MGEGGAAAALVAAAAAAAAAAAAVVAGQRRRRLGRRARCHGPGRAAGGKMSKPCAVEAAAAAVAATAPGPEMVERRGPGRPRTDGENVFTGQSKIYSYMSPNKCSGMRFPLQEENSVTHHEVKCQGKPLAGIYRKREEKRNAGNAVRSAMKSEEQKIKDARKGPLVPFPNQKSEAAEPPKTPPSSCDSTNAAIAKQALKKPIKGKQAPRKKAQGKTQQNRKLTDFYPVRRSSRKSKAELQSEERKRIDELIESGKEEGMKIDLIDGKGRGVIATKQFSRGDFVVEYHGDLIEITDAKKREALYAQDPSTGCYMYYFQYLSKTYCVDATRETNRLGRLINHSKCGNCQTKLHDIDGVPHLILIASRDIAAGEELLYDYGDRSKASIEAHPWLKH
In test [9] the target is Histone-lysine N-methyltransferase SMYD3 (Homo sapiens) (UniProt Q9H7B4). Put plainly: Inhibition of recombinant human C-terminal His-tagged SMYD3 (2 to 428 residues) expressed in Sf9 insect cells at 1 uM using 3H-SAM as a substrate relative to control. The essentials: as §2
Histone-lysine N-methyltransferase SMYD3 (Homo sapiens), sequence (Q9H7B4 whole entry, the tested form may be a part): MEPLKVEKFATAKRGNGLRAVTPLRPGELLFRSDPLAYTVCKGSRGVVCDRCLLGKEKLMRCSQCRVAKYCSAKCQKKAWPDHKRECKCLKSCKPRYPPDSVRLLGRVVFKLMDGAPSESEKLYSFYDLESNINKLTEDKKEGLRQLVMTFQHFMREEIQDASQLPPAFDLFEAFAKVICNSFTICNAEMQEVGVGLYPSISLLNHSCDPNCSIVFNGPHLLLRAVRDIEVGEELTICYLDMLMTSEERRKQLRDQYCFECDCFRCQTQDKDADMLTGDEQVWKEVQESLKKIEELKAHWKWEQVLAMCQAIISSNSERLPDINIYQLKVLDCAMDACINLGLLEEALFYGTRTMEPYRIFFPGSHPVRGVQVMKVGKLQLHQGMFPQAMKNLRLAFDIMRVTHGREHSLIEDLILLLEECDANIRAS
Test [10] addresses T1, Histone-lysine N-methyltransferase EHMT2 (Homo sapiens). Put plainly: Inhibition of human G9a (913 to 1193 residues) assessed as covalent modification by measuring G9a adduct formation by mass spectrometry. The settings on record: time <= 120.0 min, TDE = time-dependent effect. The method in brief:
as §1

The structures appear in SMILES notation.

Histone-lysine N-methyltransferase EZH2 (Homo sapiens), sequence (Q15910 whole entry, looked up, the tested form may be a part): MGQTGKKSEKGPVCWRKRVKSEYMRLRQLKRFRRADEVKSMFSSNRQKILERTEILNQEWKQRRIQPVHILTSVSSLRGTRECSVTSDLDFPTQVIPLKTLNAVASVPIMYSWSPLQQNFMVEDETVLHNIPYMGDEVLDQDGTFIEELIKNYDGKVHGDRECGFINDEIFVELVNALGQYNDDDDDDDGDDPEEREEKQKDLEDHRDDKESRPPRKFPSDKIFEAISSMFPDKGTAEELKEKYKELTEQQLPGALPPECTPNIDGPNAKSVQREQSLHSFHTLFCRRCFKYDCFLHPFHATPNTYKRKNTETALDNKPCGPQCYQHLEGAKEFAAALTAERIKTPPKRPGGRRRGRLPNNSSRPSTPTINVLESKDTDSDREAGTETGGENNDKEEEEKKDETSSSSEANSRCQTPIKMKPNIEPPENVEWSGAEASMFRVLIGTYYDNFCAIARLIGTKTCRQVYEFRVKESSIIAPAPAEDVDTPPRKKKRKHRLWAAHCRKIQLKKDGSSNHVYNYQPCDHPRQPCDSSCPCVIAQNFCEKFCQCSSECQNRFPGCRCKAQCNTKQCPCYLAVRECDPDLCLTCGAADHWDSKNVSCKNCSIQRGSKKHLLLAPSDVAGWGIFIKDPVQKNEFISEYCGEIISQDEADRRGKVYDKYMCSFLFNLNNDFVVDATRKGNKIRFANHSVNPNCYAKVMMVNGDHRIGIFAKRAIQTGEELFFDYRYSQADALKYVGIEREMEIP
Histone-lysine N-methyltransferase EZH1 (Homo sapiens), sequence (Q92800 whole entry, the tested form may be a part): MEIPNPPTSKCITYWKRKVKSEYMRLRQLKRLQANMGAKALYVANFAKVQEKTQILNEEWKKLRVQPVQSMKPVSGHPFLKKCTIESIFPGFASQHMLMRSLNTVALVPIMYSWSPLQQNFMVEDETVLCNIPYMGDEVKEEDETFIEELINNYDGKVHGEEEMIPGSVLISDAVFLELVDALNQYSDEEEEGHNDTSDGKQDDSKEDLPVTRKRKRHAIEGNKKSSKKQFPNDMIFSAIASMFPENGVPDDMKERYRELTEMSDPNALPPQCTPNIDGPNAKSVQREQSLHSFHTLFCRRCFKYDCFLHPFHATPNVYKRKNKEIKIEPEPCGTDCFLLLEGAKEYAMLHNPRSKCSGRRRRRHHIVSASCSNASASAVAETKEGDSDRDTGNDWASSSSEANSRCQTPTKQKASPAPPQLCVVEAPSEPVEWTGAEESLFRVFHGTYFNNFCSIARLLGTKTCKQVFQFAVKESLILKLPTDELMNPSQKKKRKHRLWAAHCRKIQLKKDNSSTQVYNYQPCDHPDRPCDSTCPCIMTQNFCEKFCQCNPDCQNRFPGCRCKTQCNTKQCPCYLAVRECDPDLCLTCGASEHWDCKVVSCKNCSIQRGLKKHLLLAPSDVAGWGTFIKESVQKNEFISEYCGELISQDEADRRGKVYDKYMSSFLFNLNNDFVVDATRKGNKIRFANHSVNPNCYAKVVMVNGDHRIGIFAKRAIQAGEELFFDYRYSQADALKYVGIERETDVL
Histone-lysine N-methyltransferase SETD1B (Homo sapiens), sequence (Q9UPS6 whole entry, the tested form may be a part): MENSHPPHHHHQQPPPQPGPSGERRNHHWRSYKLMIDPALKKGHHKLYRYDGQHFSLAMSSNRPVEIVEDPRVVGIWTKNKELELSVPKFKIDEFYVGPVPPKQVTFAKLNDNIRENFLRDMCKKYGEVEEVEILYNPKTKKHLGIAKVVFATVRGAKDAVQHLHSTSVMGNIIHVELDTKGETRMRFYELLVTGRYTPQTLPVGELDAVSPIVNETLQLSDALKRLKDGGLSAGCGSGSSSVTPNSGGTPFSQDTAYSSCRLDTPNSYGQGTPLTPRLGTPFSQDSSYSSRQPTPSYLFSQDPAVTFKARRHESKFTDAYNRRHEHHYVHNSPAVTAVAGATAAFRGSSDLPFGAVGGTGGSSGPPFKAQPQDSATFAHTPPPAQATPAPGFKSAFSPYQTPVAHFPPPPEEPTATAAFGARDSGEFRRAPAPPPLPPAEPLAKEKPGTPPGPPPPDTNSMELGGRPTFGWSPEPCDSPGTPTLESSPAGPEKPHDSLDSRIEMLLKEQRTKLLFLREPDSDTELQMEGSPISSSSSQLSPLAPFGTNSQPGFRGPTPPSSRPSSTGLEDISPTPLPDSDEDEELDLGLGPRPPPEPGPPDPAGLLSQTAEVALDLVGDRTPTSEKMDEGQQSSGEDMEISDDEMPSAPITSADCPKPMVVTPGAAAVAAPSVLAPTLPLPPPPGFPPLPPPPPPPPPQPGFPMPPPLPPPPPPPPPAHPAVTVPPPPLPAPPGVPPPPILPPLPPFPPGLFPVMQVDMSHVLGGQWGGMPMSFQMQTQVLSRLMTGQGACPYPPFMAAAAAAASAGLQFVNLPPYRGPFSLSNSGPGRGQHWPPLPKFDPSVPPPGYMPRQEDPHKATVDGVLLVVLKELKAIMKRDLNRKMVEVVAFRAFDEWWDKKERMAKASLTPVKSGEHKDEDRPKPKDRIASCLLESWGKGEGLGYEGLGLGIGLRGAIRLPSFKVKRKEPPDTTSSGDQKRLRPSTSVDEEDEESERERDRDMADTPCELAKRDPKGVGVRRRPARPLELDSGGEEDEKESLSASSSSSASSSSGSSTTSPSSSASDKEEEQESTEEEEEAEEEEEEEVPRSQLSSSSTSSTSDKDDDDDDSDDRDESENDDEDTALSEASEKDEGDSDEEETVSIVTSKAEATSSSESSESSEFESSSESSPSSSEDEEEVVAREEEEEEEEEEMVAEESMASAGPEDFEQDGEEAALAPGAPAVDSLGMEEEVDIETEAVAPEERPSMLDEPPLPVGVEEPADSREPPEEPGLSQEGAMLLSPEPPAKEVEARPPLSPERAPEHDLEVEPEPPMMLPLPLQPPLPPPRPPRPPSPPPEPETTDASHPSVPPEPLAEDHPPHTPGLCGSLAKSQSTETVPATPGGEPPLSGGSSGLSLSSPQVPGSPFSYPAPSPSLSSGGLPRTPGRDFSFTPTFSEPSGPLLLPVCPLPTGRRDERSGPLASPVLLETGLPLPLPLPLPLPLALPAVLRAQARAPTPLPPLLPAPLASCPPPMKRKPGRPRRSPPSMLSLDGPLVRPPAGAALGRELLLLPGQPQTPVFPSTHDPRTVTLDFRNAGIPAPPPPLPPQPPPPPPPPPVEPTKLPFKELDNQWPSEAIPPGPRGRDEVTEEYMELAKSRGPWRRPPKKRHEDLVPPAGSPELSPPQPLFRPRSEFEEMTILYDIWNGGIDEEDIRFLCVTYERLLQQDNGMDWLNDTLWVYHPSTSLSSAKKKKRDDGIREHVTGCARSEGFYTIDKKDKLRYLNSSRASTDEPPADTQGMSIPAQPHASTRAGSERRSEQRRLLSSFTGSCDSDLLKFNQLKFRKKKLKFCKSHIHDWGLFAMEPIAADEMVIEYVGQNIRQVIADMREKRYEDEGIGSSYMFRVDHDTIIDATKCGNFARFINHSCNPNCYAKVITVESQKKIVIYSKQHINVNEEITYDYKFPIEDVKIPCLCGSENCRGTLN

For orientation: inhibition means the share of the control response that was lost under treatment. The term IC50 denotes the concentration at which inhibition is half-maximal. A word on the Kd: it is the constant that tells how readily two partners part at equilibrium. For the compound `C=CC(=O)Nc1cc(NC2CCN(C(C)C)CC2)c2cc(OC)c(OCCCN3CCCC3)cc2n1`, the inhibition in [1] was 50%; in test [4], below 50%; in [5], below 50%; in [6], below 50%; in test [7], below 50%; in test [8], below 50%. For the same compound, the inhibition is below 50% in [9] and “Tde” in test [10]. For the same compound, the IC50 in [2] amounted to 0.1 µM. For the same compound, the Kd in test [3] was 0.044 µM.
